The text below walks through data of PMC9768356 (iScience, 2022).

The conditions of series [1]: cited from earlier work.
A further series relates to Areg. Kind of series: Areg protein in BMDMs. As to conditions: n = 4 per group. It counts as cell-based, mice. An outline of the steps: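 BMDMs: bone marrow cells from mouse hind legs, erythrocytes lysed, grown in DMEM with 10% FBS and 10 ng/mL GM-CSF at 37°C and 5% CO2. Non-adherent cells replated after 24 h and cultured 7 days, medium changed every 3 days. Cells were infected with E. coli and harvested at 12 h. Iron-loading agent 100 μM for 20 h or iron chelator 100 μM for 12 h. Lysis in RIPA, BCA protein assay, 20 or 40 μg on 12% SDS-PAGE, PVDF. Anti-Areg 1:1000 with β-actin loading control (1:5000), HRP secondaries 1:5000, ECL detection. Supernatant Areg by ELISA. n = 4 per group.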

For another series, the system named is YAP. The series is described as follows: YAP activation in BMDMs. Type of series: cell-based, mice. The settings on record: E. coli 12 h, n = 4 per group. An outline of the steps: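 Bone marrow cells from Fpn^flox/flox or Fpn^LysM/LysM mice were erythrocyte-lysed and grown in DMEM/10% FBS with 10 ng/mL GM-CSF. Nonadherent cells were replated after 24 h and cultured 7 days, with medium changed every 3 days. Cells were infected with E. coli (12 h) with DFO (100 μM, 12 h). Lysates were blotted for P-YAP and YAP (1:1000 each) with a β-actin control (1:5000); n = 4.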

Turning to `CC[C@H](C)[C@@H]1NC(=O)[C@@H](NC(=O)[C@@H](NC(=O)[C@@H]2CCCN2C(=O)[C@H](Cc2ccccc2)NC(=O)[C@H](Cc2c[nH]cn2)NC(=O)[C@@H](NC(=O)[C@@H](N)CC(=O)O)[C@@H](C)O)[C@@H](C)CC)CSSC[C@@H](C(=O)N[C@@H](CCCCN)C(=O)N[C@H](C(=O)O)[C@@H](C)O)NC(=O)[C@@H]2CSSC[C@@H]3NC(=O)[C@@H]4CSSC[C@H](NC(=O)[C@H](Cc5ccccc5)NC1=O)C(=O)N[C@@H](CSSC[C@H](NC(=O)[C@H](CCCCN)NC(=O)[C@H](CO)NC(=O)[C@H](CCCNC(=N)N)NC(=O)[C@H](Cc1c[nH]cn1)NC3=O)C(=O)NCC(=O)N[C@@H](CCSC)C(=O)N2)C(=O)NCC(=O)N4` [Hepcidin], the “prevention of bacterial dissemination” value in series [1] (by limiting extracellular iron availability) is on record as “prevent bacterial dissemination by limiting extracellular iron availability”. Besides, in series [1], the pharmacokinetics result is given as “poor pharmacokinetics”.

As for `CC(=O)N(O)CCCCCNC(=O)CCC(=O)N(O)CCCCCNC(=O)CCC(=O)N(O)CCCCCN` [DFO, desferrioxamine], the “protein levels of Areg, Fpn^LysM/LysM BMDMs, DFO” value with Areg (Fpn^LysM/LysM BMDMs, E. coli 12 h, DFO 100 μM, 12 h) is “decreased YAP activity and the protein levels of Areg”. Besides, in the series with Areg (Fpn^flox/flox BMDMs, E. coli 12 h, DFO 100 μM, 12 h), the “protein levels of Areg, Fpn^flox/flox BMDMs, DFO” value is “decreased YAP activity and the protein levels of Areg”. For the same molecule, the “YAP activity, Fpn^LysM/LysM BMDMs, DFO” value in the series on YAP (Fpn^LysM/LysM BMDMs, DFO 100 μM, 12 h) was “decreased YAP activity”. Moreover, in the series with YAP (Fpn^flox/flox BMDMs, DFO 100 μM, 12 h), the “YAP activity, Fpn^flox/flox BMDMs, DFO” value is listed as “decreased YAP activity”.

Take ferric ammonium citrate: the “production and secretion of Areg, Fpn^flox/flox BMDMs, FAC” value in the series with Areg (Fpn^flox/flox BMDMs, E. coli 12 h, FAC 100 μM, 20 h) is “promoted the production and secretion of Areg”. For the same molecule, the “activation of YAP signaling, Fpn^flox/flox BMDMs, FAC” value in the series with YAP (Fpn^flox/flox BMDMs, FAC 100 μM, 20 h) is “significantly facilitated the activation of YAP signaling”.

For verteporfin, the “protein levels of macrophage-derived Areg (YAP inhibition)” value in the series on Areg (BMDMs and supernatant, 12 h after E. coli infection) is “dramatically downregulated the protein levels of macrophage-derived Areg”.
